Sampled rows, rich in hits. Any-hit rate of the full collection: about 1.3%.
S1P4 antag: blocks the human S1P4 receptor; O95977; S1P4-expressing cells, antagonist mode, reporter read-out; inhibition, % at 4.98 µM; 220,000 tested, 0.26% active; AID 1510; in the data active means inhibition above about 29%
Target sequence (O95977 whole entry, looked up): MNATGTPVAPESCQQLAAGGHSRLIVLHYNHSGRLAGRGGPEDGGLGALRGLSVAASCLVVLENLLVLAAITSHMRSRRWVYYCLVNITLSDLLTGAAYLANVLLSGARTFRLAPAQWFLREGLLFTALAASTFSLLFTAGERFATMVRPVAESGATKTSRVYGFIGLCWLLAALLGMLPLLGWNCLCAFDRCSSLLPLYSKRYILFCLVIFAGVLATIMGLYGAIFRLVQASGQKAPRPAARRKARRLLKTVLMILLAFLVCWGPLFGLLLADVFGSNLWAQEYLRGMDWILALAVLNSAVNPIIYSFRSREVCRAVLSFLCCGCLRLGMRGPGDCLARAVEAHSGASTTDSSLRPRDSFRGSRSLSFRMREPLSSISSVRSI
TbHK1 inh: blocks Trypanosoma brucei hexokinase 1 activity; recombinant TbHK1, G6PDH-coupled NADH A340; inhibition, % at 10 µM; 220,000 tested, 0.11% active; AID 1430;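 active means inhibition of 50% or more in the single-dose primary screen; inactive means inhibition below 50%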
S1P4 ag: activates the human S1P4 receptor. activation, % at 4.98 µM. 220,000 tested, 0.35% active. S1P4-expressing cell line, agonist reporter assay. AID 1509; in the data active means activation above about 11%
Dynein cargo inh: dynein cargo transport inhibition; 3617.4 mouse cells, GR-EGFP nuclear translocation imaging; test concentration mostly 20 µM; stimulated with dexamethasone, 1 µM; stronger effect = lower value; z-score, hits read low; 220,000 tested, 0.47% active;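 active means plate z-score of nuclear minus cytoplasmic receptor signal below a set negative limit, without overly bright fluorescence or cell loss, cut at about -3.5 in these data, passing the limit was not always enough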;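 further: z-score of nuclear minus cytoplasmic ring GR-EGFP intensity difference per well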
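Schedule: 48 h induction, then 1 h compound, then 30 min agonist, 37 °C. Buffer or medium: tetracycline-free induction medium containing charcoal-stripped FBS. Reagent: 1.0 µM final dexamethasone stimulus. Evaluation: nuclear versus cytoplasmic GR-EGFP signal, averaged per well. Signal: high-content fluorescence imaging after fixation.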
S1P3 antagonist: blocks the human S1P3 receptor | 170,000 tested, 0.27% active | CHO S1P3 NFAT-BLA reporter, FRET fluorescence, antagonist mode | Q99500 | AID 485 | inhibition, % at 4.98 µM;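 active means inhibition above the plate cutoff, the mean inhibition of test wells on that plate plus 3 SD, cut at about 28% in these data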;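 further: cells challenged with S1P at its EC80 of 0.8 µM; blue over green emission ratio from cleaved BLA substrate after 4 h stimulation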
Target sequence (Q99500 whole entry, looked up): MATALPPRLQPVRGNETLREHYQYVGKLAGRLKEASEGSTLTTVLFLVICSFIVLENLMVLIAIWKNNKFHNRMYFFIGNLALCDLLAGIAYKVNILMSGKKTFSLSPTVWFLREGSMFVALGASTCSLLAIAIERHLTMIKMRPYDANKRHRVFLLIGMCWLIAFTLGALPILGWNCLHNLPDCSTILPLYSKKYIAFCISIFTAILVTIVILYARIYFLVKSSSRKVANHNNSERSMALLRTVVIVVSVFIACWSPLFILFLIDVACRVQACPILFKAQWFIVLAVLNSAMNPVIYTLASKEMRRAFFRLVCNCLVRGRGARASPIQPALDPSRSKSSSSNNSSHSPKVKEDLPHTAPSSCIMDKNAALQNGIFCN
Calb biofilm kill: mixture kills Candida albicans biofilm cells; inhibition, % at 7.6 µM; C. albicans biofilm persisters + clotrimazole, fluorescence viability; primary screen in compound mixtures of four per well; 120,000 tested, 0.02% active;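 active means inhibition above 30.3% in the primary screen of four-compound pools, then above 30% when the compound was retested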;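 further: compounds exposed to preformed 24 h biofilms for 48 h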
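Test system: C. albicans biofilms. Buffer or medium: RPMI/MOPS medium, pH 7.0. Timing: 48 h compound exposure at 37 °C. Technique: Alamar Blue fluorescence. Evaluation: percent inhibition of biofilm viability.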
Of the large screens only hits and unclear results are named; the others gave an inactive call.

CC(C)c1ccc(-n2c(-c3ccccc3)c[n+]3c2CCc2ccccc2-3)cc1	Calb biofilm kill 34.7
CCC(C)(C)c1ccc(OCCCC[n+]2ccc(C)cc2)c(C(C)(C)CC)c1	Dynein cargo inh -3.63
O=c1/c(=C\c2cc([N+](=O)[O-])cc([N+](=O)[O-])c2O)sc2nc3ccccc3n12	TbHK1 inh 60.4
CC1=CC(=C(C#N)c2nc3ccccc3s2)C=C(C)N1Cc1ccco1	S1P3 antagonist 56.2 (no result: Calb biofilm kill)
COC(=O)C1=C(N)Oc2cc(C)n(C)c(=O)c2C1c1ccc(Cl)cc1 (stereo not given)	S1P3 antagonist 70.7 (no result: Calb biofilm kill)
CCOC(=O)c1nnn(-c2nonc2N)c1COc1cc(C)c(Cl)c(C)c1	S1P3 antagonist 57.7 (no result: Calb biofilm kill)
COc1ncnc2c1oc1nc(CC(C)C)c3c(c12)CCCC3	none (no result: Calb biofilm kill)
Cc1ccc(CN2CCNC(=O)C2CC(=O)N(C)C(C2CC2)C2CC2)o1 (stereo not given)	none
CNC(CC(=O)c1ccc([N+](=O)[O-])cc1)C(Cl)(Cl)Cl (stereo not given)	Dynein cargo inh -3.54
CCCCSC1=C(C#N)C(c2ccccc2C)CC(=O)N1 (stereo not given)	S1P3 antagonist 102.3 (no result: Calb biofilm kill)
CCc1ccc(S(=O)(=O)/N=C2/C=C(Sc3ncn[nH]3)C(=O)c3ccccc32)cc1	Dynein cargo inh -6.7
O=C(Nc1ccc(N2CCCCC2)cc1)c1cccnc1Cl	none (no result: S1P3 antagonist, Calb biofilm kill)
CSc1ccc(/C=C/C(=O)NC(=O)c2ccccc2O)cc1	none
O=C(CSc1n[nH]c(-c2ccncc2)n1)c1cccc([N+](=O)[O-])c1	none
COc1ccc(C(CCN(Cc2ccc(OC)c(OC)c2)C(C)=O)c2ccccc2)cc1 (stereo not given)	none
CCn1c(=O)[nH]c(=O)c2c(N)c(C(=O)c3cc(F)ccc3F)sc21	none
CCn1c(CNc2ccccc2Cl)nnc1SCC(=O)NCc1ccccc1	S1P3 antagonist 69.5 (no result: Calb biofilm kill)
Cc1cc(O)c(-c2cc(O)c(C)cc2O)cc1O	Dynein cargo inh -5.99
CNC(=O)c1cc(C(=O)c2ccccc2C(F)(F)F)c[nH]1	none
O=C(CSc1nnnn1C1CCCCC1)Nc1ccccc1F	none
C=CCn1c(C)nnc1SCC(=O)N1CCN(S(=O)(=O)c2ccccc2)CC1	none
CC(C)CCNC(=O)COc1ccc(N(C)S(=O)(=O)c2ccc(F)cc2)cc1	none
COc1ccc(C(=O)/C=C/c2ccc(OC)c(O)c2)c(F)c1	none
CCOC(=O)c1sc(NC(=O)c2cccs2)nc1C	none (no result: S1P3 antagonist, Calb biofilm kill)
CSC1=NCCN1C(=O)Cc1ccc(Cl)cc1	S1P3 antagonist 66.5 (no result: Calb biofilm kill)
Cc1cc(NC(=O)c2ccc(Cl)cc2)c(C(C)C)cc1O	S1P4 antag 47.0 (no result: S1P3 antagonist, Calb biofilm kill)
Cc1nn(C(C)C)c(C)c1CN1CCN(Cc2ccsc2)C(CCO)C1 (stereo not given)	none
C=CCN1C(=O)CSc2ccc(C(=O)NCc3cccs3)cc21	none
c1ccc2nc3c(cc2c1)CCCCC3	none
O=S(=O)(Nc1nc2ccccc2nc1NCc1ccco1)c1ccc(F)cc1	none
O=C(CCl)NC1CCCc2ccccc21 (stereo not given)	none
COc1ccc(S(=O)(=O)Nc2cc(Sc3ncn[nH]3)c(O)c3ccccc23)cc1	Dynein cargo inh -4.47 (no result: S1P3 antagonist, Calb biofilm kill)
O=C(/C=C/c1ccncc1)c1ccc(NC(=O)c2ccccc2F)cc1	S1P4 antag 37.4
CCN(Cc1ccncc1)Cc1nc(CC2CC2)no1	none
Cc1ccccc1Cn1c(=O)n(Cc2ccco2)c(=O)c2ccccc21	S1P3 antagonist 55.1 (no result: Calb biofilm kill)
Cc1ccc2c(c1)N(CC(=O)OC(CC(C)C)C(=O)NC1CCCC1)C(=O)CO2 (stereo not given)	S1P3 antagonist 89.5 (no result: Calb biofilm kill)
O=C(O)CS(=O)(=O)CC(=O)NCc1cccc(C(F)(F)F)c1	none
CN(C)c1nc(N)nc(-c2nc3ccccc3s2)n1	S1P3 antagonist 60.1 (no result: Calb biofilm kill)
Clc1ccc(OCc2nnc3n2CCCCC3)c(Cl)c1	none
COc1cc(/C=C2\COC/C(=C\c3cc(OC)c(OC)c(OC)c3)C2=O)cc(OC)c1OC	Dynein cargo inh -6.63
Cc1nnc(NC(=O)CSc2nnc(Cc3cccn3C)n2-c2cccc(C(F)(F)F)c2)s1	S1P3 antagonist 88.1 (no result: Calb biofilm kill)
COc1ccc(/C=C/C(=O)c2ccc(Cl)s2)cc1O	Dynein cargo inh -3.79 (no result: S1P3 antagonist, Calb biofilm kill)
COc1ccc(S(=O)(=O)N2CCN(C)CC2)cc1C	S1P3 antagonist 56.0 (no result: Calb biofilm kill)
COC(=O)C1=C(C)Nc2c(c(=O)n(C)c(=O)n2C)C1c1ccc(C)cc1 (stereo not given)	none
COc1ccccc1/C=C/C(=O)c1ccc(Cl)cc1	none (no result: S1P3 antagonist, Calb biofilm kill)
Cc1cc(N2C(=O)C=CC2=O)c([N+](=O)[O-])cc1C	Dynein cargo inh -6.27
COc1ccc(CCNC(=O)CC2Nc3cc(C)c(C)cc3NC2=O)cc1OC (stereo not given)	none (no result: Calb biofilm kill)
COc1cccc(-c2cc(C(F)(F)F)n3nc(C(=O)N4CCCCC4c4cccnc4)cc3n2)c1 (stereo not given)	none
O=C(Sc1cccc2cccnc12)c1ccc(F)cc1	S1P4 antag 98.5
CCN(CC)CC1CCCCN1CC(=O)N1c2ccccc2C(=O)Nc2cccnc21 (stereo not given)	none (no result: TbHK1 inh, Dynein cargo inh, Calb biofilm kill)
Cn1cc(/C=N/n2cnc3scc(-c4ccc(Cl)cc4)c3c2=O)c2ccccc21	S1P3 antagonist 56.4 (no result: Calb biofilm kill)
O=C(C1CCOCC1)N1CCC(CO)(CCc2ccccc2)CC1	none
O=C1OCC2=C1C(c1ccc(F)cc1)c1cc3c(cc1N2)OCCO3 (stereo not given)	S1P3 antagonist 35.0
O=C(Oc1ccccc1OC(=O)N1CCOCC1)N1CCOCC1	none (no result: Calb biofilm kill)
O=C(CSc1n[nH]c(-c2ccncc2)n1)c1ccccc1	S1P3 antagonist 71.8 (no result: Calb biofilm kill)
COc1ccc(-c2nc(-c3ccccc3OC)no2)cc1OC	S1P3 antagonist 54.0 (no result: Calb biofilm kill)
Cc1ccc(S(=O)(=O)N2CC(=NO)C2)cc1	S1P3 antagonist 66.4 (no result: Calb biofilm kill)
O=S(=O)(/C(=C/c1ccc(C(F)(F)F)cc1)c1nc2ccccc2[nH]1)c1ccccc1	S1P4 antag 92.2
O=C(O)c1ccc(S(=O)(=O)c2ccc3c(c2)C(=O)N(Cc2ccco2)C3=O)cc1	S1P3 antagonist 105.7 (no result: Calb biofilm kill)
COc1cccc(NC(=O)NC(C)C2CC3CCC2C3)c1 (stereo not given)	none
CCn1c(CNc2ccc(C)cc2)nnc1SCC(=O)NCc1ccccc1	none (no result: Calb biofilm kill)
CCCc1cc(=O)[nH]c(Nc2ccc(OC)c(Cl)c2)n1	S1P3 antagonist 92.2 (no result: Calb biofilm kill)
O=[N+]([O-])c1ccc(Oc2ccc(S(=O)(=O)Nc3ccccc3)cc2)cc1	none
O=C(COC(=O)CNC(=O)c1ccco1)NCc1ccc(F)cc1	none
CCCn1cnc2c(=S)nc(N)[nH]c21	none
COc1ccc(S(=O)(=O)N2CCN(c3ccc(C)cc3C)CC2)cc1OC	S1P3 antagonist 103.1 (no result: Calb biofilm kill)
CC(C)OP(=O)(OC(C)C)C(NC(=O)c1ccccc1Br)C(N)=O (stereo not given)	none
C/C(CCC12CC3CC(CC(C3)C1)C2)=N\NC(N)=S	none (no result: S1P3 antagonist, Calb biofilm kill)
CN(CCCNC(=O)C1CCN(S(=O)(=O)c2cccc3nsnc23)CC1)Cc1ccccc1	TbHK1 inh 58.5 (no result: Calb biofilm kill)
Cc1ccc(-n2c(Cc3cccn3C)nnc2SCC(=O)Nc2nnc(C)s2)cc1	none (no result: Calb biofilm kill)
COc1cc(/C=C/C(=O)c2ccc(Cl)s2)cc(OC)c1O	Dynein cargo inh -4 (no result: S1P3 antagonist, Calb biofilm kill)
